From paper PMC10360211 (Science (New York, N.Y.), 2022)
Entries after “also recorded” stand apart in the source; their conditions may differ. Like-named read-outs stand apart in the source and are kept apart here.

Assays:
[1] = tested on: α2AAR D128^3.32 mutant receptors; format: cell-based, human
human α2AAR [2] = target: T1, human α2AAR (Homo sapiens, UniProt P08913); assay: ebBRET-based EMTA G protein and β-arrestin coupling panel; format: cell-based
T1 sequence (P08913 1-465): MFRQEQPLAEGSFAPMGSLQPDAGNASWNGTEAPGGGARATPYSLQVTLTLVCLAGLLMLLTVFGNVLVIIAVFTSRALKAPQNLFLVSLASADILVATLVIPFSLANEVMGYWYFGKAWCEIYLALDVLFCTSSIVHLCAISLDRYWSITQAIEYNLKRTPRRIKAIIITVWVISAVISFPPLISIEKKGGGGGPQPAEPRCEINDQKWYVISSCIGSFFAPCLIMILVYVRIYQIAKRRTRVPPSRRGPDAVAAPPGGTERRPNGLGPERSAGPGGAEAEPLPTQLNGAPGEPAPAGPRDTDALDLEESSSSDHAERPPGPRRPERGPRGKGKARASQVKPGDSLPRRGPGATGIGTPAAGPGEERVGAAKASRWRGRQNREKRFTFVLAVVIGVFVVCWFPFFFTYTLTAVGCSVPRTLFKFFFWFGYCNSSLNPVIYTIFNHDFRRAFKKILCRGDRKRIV
Method in brief: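 ebBRET in HEK293SL cells transfected with premixed biosensor DNA plus α2AAR using PEI (3:1). DNA was 0.57 μg, or 1 μg total for G12/13, and cells were seeded at 3.5×10^4 cells/well for 48 h. Gα activation was read as translocation of RlucII-tagged effectors (p63-RhoGEF for Gq/11, Rap1-GAP for Gi/o, PDZ-RhoGEF for G12/13) to rGFP-CAAX. β-arrestin-1/2-RlucII was also read against rGFP-CAAX. Cells sat in Tyrode HEPES 1 h, then received increasing compound concentrations 10 min at 37°C, with 1 μM Prolume purple for the final 6 min.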

human α2AAR [3] = target: T1, human α2AAR; assay: Internalization assay with rGFP-CAAX and rGFP-FYVE biosensors; format: cell-based; details: for receptor internalization: both biosensors
mice [4] = assay: Constipation assay; details: i.p.; morphine 10 mg/kg, dexmedetomidine 30 μg/kg, ‘9087 5 mg/kg; versus vehicle
α2AAR D79N mutant mice = assay: Tail flick; format: in vivo; details: tail flick 50°C, versus WT
Method in brief: (§1)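 WT and α2AAR D79N mice were habituated for 1 h in cylinders and tested 30 min after s.c. dosing. The tail was immersed in a 50°C water bath to measure heat sensitivity. The experimenter was blind to treatment.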

Pharmacokinetics in mice = format: in vivo; details: 10-mg/kg i.v. and 30-mg/kg p.o.
Method in brief: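 C57BL/6 mice were dosed 10 mg/kg i.v. or 30 mg/kg p.o., with vehicle-dosed groups alongside. One analogue was formulated in 20% v/v HβCD in saline. Sparse sampling used three mice per time point (one for vehicle). Blood was drawn from the orbital sinus into K3EDTA under tribromoethanol (150 mg/kg i.p.), and plasma was spun at 4000 rpm, 10 min, 4°C. Brain was homogenised in ice-cold PBS. Samples were analysed by HPLC-MS/MS; values below LLOQ were set to zero.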

mice [5] = assay: Tail flick; format: in vivo; details: tail flick 50°C, s.c.
Method in brief: as §1

naïve (uninjured) mice = assay: Mechanical withdrawal thresholds in naïve mice; format: in vivo; details: 5 mg/kg s.c.
Method in brief: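 Uninjured mice were habituated for 1 h in Plexiglas cylinders and tested 30 min after s.c. dosing. Hindpaw mechanical thresholds were found with von Frey filaments by the up-down method. The experimenter was blind to treatment, and animals were randomly assigned to compound or vehicle.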

mice [6] = assay: Rotarod motor test; format: in vivo
Method in brief: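 Mice were first trained three times for 5 min on an accelerating rotating rod before any compound. They were then tested 30 min after s.c. dosing, with the experimenter blind to treatment.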

[7] = tested on: spared nerve injury (SNI) mice; assay: SNI model of neuropathic pain, mechanical; format: in vivo
Method in brief: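 Spared nerve injury: under isoflurane, two of the three sciatic nerve branches were ligated and transected distally, leaving the sural nerve intact. Testing was done 7–14 days after injury. Atipamezole (2 mg/kg i.p.) was given 15 min before s.c. agonist, and testing followed 30 min after agonist. Hindpaw thresholds were measured with von Frey filaments by the up-down method, by a blinded experimenter.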

[8] = Metabolic stability in rat liver microsomes; format: in vitro ADME; details: male rat liver microsomes, 1 hour, 20 μM
Method in brief: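 Pooled male Sprague Dawley rat liver microsomes (0.25 mg protein per tube) were incubated with test compound or a positive control (20 µM final). Buffer was 50 mM Tris, 5 mM MgCl2, pH 7.4. Incubation was at 37°C on a rotating carousel.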

human α2AAR [9] = target: T1, human α2AAR; assay: Gαi BRET G protein activation assay; format: cell-based
Method in brief: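 HEK293T cells were co-transfected with α2AAR, Gαi1-RLucII, Gβ1 and Gγ2-GFP10. After 48 h the medium was replaced with PBS and cells were stimulated with ligand for 10 min at 37°C. Coelenterazine 400a (2.5 µM final) was added 5 min before reading. BRET was taken as acceptor/donor emission (515/410 nm) and normalised to buffer (0%) and maximal norepinephrine (100%). There were 3–17 experiments, each in duplicate. Receptor surface expression was checked by anti-FLAG ELISA.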

human α2C = target: T2, human α2C (Homo sapiens, UniProt P18825); assay: Radioligand binding, α2C; details: read-out: Kd of radioligand; saturation, HEK293T membranes
T2 sequence (P18825 1-462): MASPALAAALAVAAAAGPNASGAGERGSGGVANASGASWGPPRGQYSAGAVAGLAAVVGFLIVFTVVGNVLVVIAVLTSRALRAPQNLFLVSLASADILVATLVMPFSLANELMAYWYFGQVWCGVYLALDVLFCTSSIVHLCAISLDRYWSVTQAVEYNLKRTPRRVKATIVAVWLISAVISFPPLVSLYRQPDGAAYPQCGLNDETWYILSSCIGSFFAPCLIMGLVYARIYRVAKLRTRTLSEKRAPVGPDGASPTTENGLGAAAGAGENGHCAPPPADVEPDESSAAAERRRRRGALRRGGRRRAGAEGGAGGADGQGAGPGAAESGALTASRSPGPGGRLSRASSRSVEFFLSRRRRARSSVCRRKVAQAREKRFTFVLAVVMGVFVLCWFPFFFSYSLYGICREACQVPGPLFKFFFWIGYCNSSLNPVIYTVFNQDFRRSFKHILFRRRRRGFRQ

human α2BAR = target: T3, human α2BAR (Homo sapiens, UniProt P18089); assay: Radioligand binding, human α2BAR; details: read-out: Kd of radioligand; saturation, HEK293T membranes
T3 sequence (P18089 1-450): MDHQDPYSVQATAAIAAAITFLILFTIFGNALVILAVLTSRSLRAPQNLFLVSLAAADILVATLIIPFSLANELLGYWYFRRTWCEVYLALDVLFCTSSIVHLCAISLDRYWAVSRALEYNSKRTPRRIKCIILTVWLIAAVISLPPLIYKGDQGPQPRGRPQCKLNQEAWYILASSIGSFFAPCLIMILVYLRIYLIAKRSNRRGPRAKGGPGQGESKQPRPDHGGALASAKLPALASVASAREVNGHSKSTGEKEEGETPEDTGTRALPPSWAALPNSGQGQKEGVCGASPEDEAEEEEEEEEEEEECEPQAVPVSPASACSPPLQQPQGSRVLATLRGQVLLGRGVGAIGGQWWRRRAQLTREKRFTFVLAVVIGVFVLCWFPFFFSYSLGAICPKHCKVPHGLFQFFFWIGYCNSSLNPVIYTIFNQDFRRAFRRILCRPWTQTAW

human α2AAR [10] = target: T1, human α2AAR; assay: Radioligand binding, human α2AAR; details: read-out: Kd of radioligand; saturation, HEK293T membranes
murine α2AAR = target: T4, murine α2AAR (Mus musculus, UniProt Q01338); assay: Radioligand binding, murine α2AAR; details: read-out: Kd of radioligand; saturation, HEK293T membranes
T4 sequence (Q01338 1-465): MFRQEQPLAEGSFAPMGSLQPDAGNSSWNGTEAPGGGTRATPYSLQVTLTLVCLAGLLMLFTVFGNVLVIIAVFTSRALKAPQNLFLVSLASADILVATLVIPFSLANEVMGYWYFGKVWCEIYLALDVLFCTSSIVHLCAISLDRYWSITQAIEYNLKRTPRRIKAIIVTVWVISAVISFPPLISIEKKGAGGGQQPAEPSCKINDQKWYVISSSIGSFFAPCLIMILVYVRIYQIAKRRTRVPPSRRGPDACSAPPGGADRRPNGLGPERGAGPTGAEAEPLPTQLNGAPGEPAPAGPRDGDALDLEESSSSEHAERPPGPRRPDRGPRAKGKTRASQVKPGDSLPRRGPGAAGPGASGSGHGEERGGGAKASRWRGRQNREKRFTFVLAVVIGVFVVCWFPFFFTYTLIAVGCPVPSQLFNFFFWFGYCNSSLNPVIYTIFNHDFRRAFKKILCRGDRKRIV

[11] = target: α2AAR D128^3.32 mutant receptors (Homo sapiens, UniProt P08913, D128A); format: cell-based; details: D128^3.32A versus wild type
α2AAR D128^3.32 mutant receptors (Homo sapiens, UniProt P08913, D128A), sequence (P08913 whole entry D128A): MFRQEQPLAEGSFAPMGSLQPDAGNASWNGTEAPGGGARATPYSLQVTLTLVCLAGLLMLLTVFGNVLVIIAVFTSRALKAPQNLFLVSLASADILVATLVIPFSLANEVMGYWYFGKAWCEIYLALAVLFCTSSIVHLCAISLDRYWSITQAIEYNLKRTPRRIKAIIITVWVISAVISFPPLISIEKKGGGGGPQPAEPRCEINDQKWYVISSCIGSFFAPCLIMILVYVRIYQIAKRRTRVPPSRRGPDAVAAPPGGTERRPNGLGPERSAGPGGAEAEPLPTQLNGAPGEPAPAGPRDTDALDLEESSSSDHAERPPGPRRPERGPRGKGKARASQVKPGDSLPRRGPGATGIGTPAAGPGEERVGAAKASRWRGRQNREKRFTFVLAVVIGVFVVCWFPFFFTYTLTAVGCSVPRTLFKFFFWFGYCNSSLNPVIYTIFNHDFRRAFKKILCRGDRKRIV

NC[C@H](O)c1ccc(O)c(O)c1 [norepinephrine]
Gi activation and β-arrestin recruitment on substitutions to D128^3.32 [1]: almost complete loss
G protein and β-arrestin subtype signaling profile (human α2AAR [2]): strongly activated multiple additional G proteins and β-arrestins
receptor internalization (human α2AAR [3]): comparable responses for both biosensors

Brc1c(NC2=NCCN2)ccc2nccnc12 [brimonidine]
G protein and β-arrestin subtype signaling profile (human α2AAR [2]): strongly activated multiple additional G proteins and β-arrestins
receptor internalization (human α2AAR [3]): comparable responses for both biosensors

CN1CC[C@]23c4c5ccc(O)c4O[C@H]2[C@@H](O)C=C[C@H]3[C@H]1C5 [morphine]
constipation, accumulated pellets over 6 hours (mice [4]): induced constipation
analgesia in D79N mutant mice (α2AAR D79N mutant mice): does not affect; also recorded: not significantly altered by the mutation

Clc1ccc2cccc(Nc3ccncc3)c2c1 [PS75]
oral bioavailability (Pharmacokinetics in mice): fully bio-available
G protein and β-arrestin subtype signaling profile (human α2AAR [2]): preferentially activated Gi, Go, and Gz (Gi/o/z) signaling; also recorded: retained the preferential signaling through the Gi/o versus other G protein families and β-arrestins
withdrawal latencies (mice [5]): increased withdrawal latencies
baseline mechanical withdrawal thresholds (naïve (uninjured) mice): did increase the mechanical thresholds
motor impairment and sedation (mice [6]): did not have an effect on the rotarod test; also recorded: do not cause sedation or motor impairment at analgesic doses
effect of atipamezole on the agonist's effect ([7]; atipamezole 2 mg/kg i.p. 15 min before agonist): partially reversed
effect on mechanical thresholds / allodynia ([7]; s.c.): completely reversed the mechanical hypersensitivity
analgesia in D79N mutant mice (α2AAR D79N mutant mice): substantially decreases the analgesia
reduction of analgesia in D79N mutant mice (α2AAR D79N mutant mice): > 50%
receptor internalization (human α2AAR [3]): negligible receptor internalization
disappearance of α2AARs from the plasma membrane (human α2AAR [3]; α2AAR-RlucII/rGFP-CAAX biosensor): no effect
relocalization of the receptors in endosomes (human α2AAR [3]; α2AAR-RlucII/rGFP-FYVE biosensor): marginal effect at the highest concentrations
metabolic stability [8]: remain largely unmodified
increased potency compared with ‘9087 (human α2AAR [9]; Gi activation): 11 fold
Emax, Gi activation (human α2AAR [9]; Gαi BRET, % of norepinephrine response): 82%
EC50 (human α2AAR [9]; abstract): 4.8 nM

COC1(C2=NCCN2)COc2ccccc2O1 (centres unmarked) [[^3H]RX82,1002]
Kd (human α2C): 0.58 ± 0.11 nM
Kd (human α2BAR): 2.3 ± 0.52 nM
Kd (human α2AAR [10]): 0.54 ± 0.024 nM
Kd (murine α2AAR): 1.8 ± 0.61 nM

Cc1cccc([C@H](C)c2cnc[nH]2)c1C [dexmedetomidine]
Gi activation and β-arrestin recruitment on substitutions to D128^3.32 [1]: almost complete loss
Gi EC50 fold higher [11]: 170,000 fold
G protein and β-arrestin subtype signaling profile (human α2AAR [2]): strongly activated multiple additional G proteins and β-arrestins
motor impairment and sedation (mice [6]): complete sedation; also recorded: full sedation
motor impairment and sedation (mice [6]; listed as DEX): significant impairment and complete sedation at higher doses
analgesia in D79N mutant mice (α2AAR D79N mutant mice): no longer induced analgesia in the mutant mice
analgesia in D79N mutant mice (α2AAR D79N mutant mice; listed as DEX): substantially decreases the analgesia
receptor internalization (human α2AAR [3]): about half of this response
